In ChEMBL document CHEMBL5653617, “Inhibition of BRD4 attenuates tumor cell self-renewal and suppresses stem cell signaling in MYC driven medulloblastoma” (Oncotarget, 2014):
Calls of active or inactive are those of the source.

Experiments:
D283 Med [1] = test: Induction of cell cycle arrest in human D283 Med cells assessed as accumulation of cells at G1 phase at 300 nM incubated for 48 hrs by flow cytometry analysis (reference value: 23.47 +/- 0.29%); assay type: functional
D283 Med [2] = test: Induction of cell cycle arrest in human D283 Med cells assessed as S phase cells at 300 nM incubated for 48 hrs by flow cytometry analysis (reference value: 19.88 +/- 1.26 %); assay type: functional
D458 Med [3] = test: Induction of cell cycle arrest in human D458 Med cells assessed as S phase cells at 300 nM incubated for 48 hrs by flow cytometry analysis (reference value: 43.54 +/- 3.48%); assay type: functional
D458 Med [4] = test: Induction of cell cycle arrest in human D458 Med cells assessed as G2/M phase cells at 300 nM incubated for 48 hrs by flow cytometry analysis (reference value: 18.72 +/- 2.62%); assay type: functional
D283 Med [5] = test: Suppression of human D283 Med cells self-renewal cultured in serum free condition assessed as reduction in formation of new neurosphere at 300 nM; assay type: functional, cell-based
Summary of the method: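 Cells grown as neurospheres in serum-free medium for 48 h, dissociated, and seeded in a limiting dilution from 1000 to 1 cell/well, with 300 nM drug or DMSO. After 7 days in serum-free culture, neurospheres per well counted and plotted against cells seeded.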

Daoy [6] = test: Antitumor activity against human Daoy cells xenografted in athymic nude mice assessed as induction of senescence at 50 mg/kg, ip measured after 5 days by beta-galactosidase staining based analysis; assay type: functional, organism-based; conditions: time 5.0 day
Summary of the method: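 Daoy cells (1.0×10^7 in PBS) injected into the flank of athymic nude mice. Once tumors were palpable, drug given 50 mg/kg i.p. with DMSO as vehicle control. Animals were sacrificed after a 5-day treatment. Tumors were assessed by Ki67 IHC and by senescence-associated β-galactosidase staining.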

Medulloblastoma cell = test: Induction of cell cycle arrest in patient-derived Medulloblastoma cells assessed as accumulation of cells at G1 phase at 300 nM; assay type: functional, cell-based; conditions: Homo sapiens
Daoy [7] = test: Downregulation of IFRD1 gene expression in human Daoy cells at 300 nM by GSEA method; assay type: functional, cell-based
Summary of the method: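 Daoy cells treated with DMSO or 300 nM drug. RNA extracted and hybridized to Affymetrix HG-ST2.0 arrays. Analysis in R/Bioconductor with gene set enrichment analysis. Regulated transcripts defined as p < 0.05, FDR < 0.05, fold change < 0.67 (down) or > 1.5 (up).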

[8] = molecular target: Bromodomain-containing protein 4 (Homo sapiens) (UniProt O60885); conditions: Daoy, dose 300.0 nM
[9] = molecular target: Bromodomain-containing protein 4 (Homo sapiens) (UniProt O60885); conditions: D283 Med, dose 300.0 nM
[10] = molecular target: Bromodomain-containing protein 4 (Homo sapiens) (UniProt O60885); conditions: D283 Med, dose 300.0 nM; remark: listed apart in the source
[11] = molecular target: Bromodomain-containing protein 4 (Homo sapiens) (UniProt O60885); conditions: D458 Med, dose 300.0 nM
[12] = molecular target: Bromodomain-containing protein 4 (Homo sapiens) (UniProt O60885); conditions: D458 Med, dose 300.0 nM; remark: listed apart in the source
[13] = molecular target: Bromodomain-containing protein 4 (Homo sapiens) (UniProt O60885); conditions: D458 Med, dose 300.0 nM; remark: listed apart in the source

## Cc1sc2c(c1C)C(c1ccc(Cl)cc1)=N[C@@H](CC(=O)OC(C)(C)C)c1nnc(C)n1-2
D283 Med [1]
  Activity: 30.373%
D283 Med [2]
  Activity: 14.093%
D458 Med [3]
  Activity: 26.58%
D458 Med [4]
  Activity: 23.266%
D283 Med [5]
  Activity: Active
Daoy [6]
  Activity: Active
Medulloblastoma cell
  Activity: Active
Daoy [7]
  Activity: Active
[8]
  inhibition: Active
[9]
  inhibition: Active
[10]
  inhibition: Active
[11]
  inhibition: Active
[12]
  inhibition: Active
[13]
  inhibition: Active
